Screens: PubChem, several laboratories
MrgX1 antag: blocks BAM8-22 activation of human MrgX1 receptor | MRGX1-HEK293 calcium flux, Fluo-4, BAM8-22 antagonism; stronger effect = lower value | B-score at 10 µM | 1.3% of 310,000 active;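 active = calcium-response B-score plate-corrected more than 3 library SD below zero, starting fluorescence within 5 deviations, no agonist response on first addition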;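 also: peak minus trough fluorescence over baseline after final BAM8-22 challenge near maximal dose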
Target sequence (Q96LB2 whole entry, looked up): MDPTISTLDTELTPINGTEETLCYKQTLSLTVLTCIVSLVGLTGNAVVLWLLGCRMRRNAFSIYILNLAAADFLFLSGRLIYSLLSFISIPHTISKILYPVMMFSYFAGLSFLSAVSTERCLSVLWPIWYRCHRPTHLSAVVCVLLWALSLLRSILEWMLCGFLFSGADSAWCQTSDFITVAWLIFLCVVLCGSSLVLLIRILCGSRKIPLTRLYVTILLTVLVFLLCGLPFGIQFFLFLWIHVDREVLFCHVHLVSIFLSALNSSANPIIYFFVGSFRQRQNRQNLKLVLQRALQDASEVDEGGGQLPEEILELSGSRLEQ
MrgX1 agonist: human MrgX1 receptor agonism, primary screen | Q96LB2 | MrgX1-HEK293 cells, Fluo-4 calcium fluorescence, agonist mode; stronger effect = higher value | B-score at 10 µM | 0.44% of 310,000 active;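 active = calcium response B-score plate-corrected fluorescence ratio at least 3 library SD, with starting fluorescence B-score inside 5 SD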
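Material: HEK293 cells stably expressing human MrgX1 receptor | Quantity: 15,000 cells per well | Times: Cells plated overnight, dye loaded 0.5 h 37 °C, 0.5 h room temperature | Measured by: Kinetic Fluo-4 NW fluorescence of intracellular calcium | Control set: Positive and negative controls per plate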
RGS4 inh: inhibitors of human RGS4; P49798; HEK293 M3R/RGS4 inducible, Fluo-4 calcium flux; stronger effect = higher value; triggered by carbachol at its EC20; B-score at 10 µM; 0.45% of 310,000 active; AID 463165;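 active = B-score, a plate-corrected calcium signal, over three deviations above library mean, with baseline fluorescence within five deviations of library mean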;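 also: RGS4 expression induced by doxycycline in cells with stable M3 receptor; B-score is computed from the integrated fluorescence ratio over baseline after carbachol; higher B-score means a larger calcium signal and so more RGS4 inhibition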
Target sequence (P49798 whole entry, looked up): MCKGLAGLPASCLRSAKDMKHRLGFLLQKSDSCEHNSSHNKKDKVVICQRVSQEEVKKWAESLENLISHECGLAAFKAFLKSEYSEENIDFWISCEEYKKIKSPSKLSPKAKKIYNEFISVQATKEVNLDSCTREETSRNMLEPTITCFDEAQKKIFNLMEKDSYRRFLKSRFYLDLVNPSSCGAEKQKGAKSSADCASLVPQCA
RGS4 act: RGS4 potentiation or activation. B-score at 10 µM. HEK293 M3R/inducible RGS4, carbachol calcium flux Fluo4; stronger effect = lower value. AID 463111. 0.92% of 310,000 active;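 active = B-score of the integrated calcium signal more than 4 SD below the library mean, with starting fluorescence not abnormally high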;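 also: negative B-score means reduced calcium response which marks RGS4 activation or potentiation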
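System: HEK293 FlpIn-TREx cells, stable M3R, doxycycline-inducible RGS4. Timing: overnight RGS4 induction, 30 min dye load 37 °C, 20 min compound RT. Also added: carbachol, ECmax concentration. Measured by: Fluo4 fluorescence kinetic imaging of calcium. Evaluation: integrated calcium ratio converted to B score.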
MrgX1 PAM: allosterically activates human MrgX1 receptor signaling; B-score at 10 µM; MrgX1-HEK293, Fluo-4 calcium flux, FDSS; stronger effect = higher value; Q96LB2; 0.63% of 310,000 active;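 active = plate-corrected calcium response at least 3 library SD above typical, normal starting fluorescence, not activating the receptor alone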;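 also: compound read alongside a low EC10 to EC30 dose of BAM8-22 agonist; peak minus trough fluorescence over baseline measured at the second addition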
Cl transport mod: modulators of human KCC2 chloride dependent transport; Q9H2X9; KCC2 cells, thallium flux FluoZin-2 fluorescence; B-score of Tl+ flux slope (higher = more flux/activation; lower = inhibition) at 10 µM; 2.2% of 190,000 active; AID 1456;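 active = thallium flux slope and its plate-corrected score both differing from the plate sample mean at a set confidence after two filtering rounds, in either direction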;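 also: slope of fluorescence scaled to starting intensity during 10 to 20 s after thallium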
The depositor's hits bear a star. Rows were chosen to be rich in hits. Some 4.7% of all compounds tested hit in one or more screens of this group.

What do the screens show for `CCC1=NN2C(=N)/C(=C/c3c(C)nn(-c4ccccc4)c3Cl)C(=O)N=C2S1`?
MrgX1 antag: inactive; MrgX1 agonist: 30*; RGS4 inh: inactive; RGS4 act: inactive; MrgX1 PAM: inactive; Cl transport mod: 0.91

What do the screens show for `COc1ccc(OC(C)C(=O)N(C)Cc2nc(-c3ccc(OC)cc3)no2)cc1` (centres undefined)?
MrgX1 antag: inactive; MrgX1 agonist: inactive; RGS4 inh: inactive; RGS4 act: inactive; MrgX1 PAM: inactive

What do the screens show for `O=C(CSc1nnc(-c2ccccc2)c(-c2ccccc2)n1)Nc1ncc(Cl)cc1Cl`?
MrgX1 antag: inactive; MrgX1 agonist: inactive; RGS4 inh: inactive; RGS4 act: inactive; MrgX1 PAM: inactive; Cl transport mod: -0.1

What do the screens show for `O=C1NC(=S)S/C1=C\c1ccc(SCc2ccccc2)o1`?
MrgX1 antag: inactive; MrgX1 agonist: inactive; MrgX1 PAM: inactive; Cl transport mod: 29*

Results for O=C(Nc1nc(-c2ccc3c(c2)OCO3)cs1)C1COc2ccccc2O1 (centres undefined) ?
MrgX1 antag: inactive; MrgX1 agonist: inactive; RGS4 inh: inactive; RGS4 act: -7.5*; MrgX1 PAM: inactive; Cl transport mod: 2.8

What do the screens show for `CCOc1ccc(C2C=C(c3ccc(F)cc3)Nc3ncnn32)cc1` (centres undefined)?
MrgX1 antag: inactive; MrgX1 agonist: inactive; RGS4 inh: inactive; RGS4 act: inactive; MrgX1 PAM: 8.4*; Cl transport mod: -0.89

What do the screens show for `CCOc1ccc(S(N)(=O)=O)cc1-c1nc2c(C(C)(C)C)nn(C)c2c(=O)[nH]1`?
MrgX1 antag: inactive; MrgX1 agonist: inactive; RGS4 inh: inactive; RGS4 act: inactive; MrgX1 PAM: inactive; Cl transport mod: -0.015

How did COc1cc(C(C[N+](=O)[O-])c2c(C)cc3ccccn23)ccc1O (centres undefined) do in these assays?
MrgX1 antag: inactive; MrgX1 agonist: inactive; RGS4 inh: inactive; RGS4 act: inactive; MrgX1 PAM: inactive

What do the screens show for `COCCN(C(=O)COC(=O)C1CCC(C(C)(C)C)CC1)c1c(N)n(Cc2ccccc2)c(=O)[nH]c1=O` (centres undefined)?
MrgX1 antag: inactive; MrgX1 agonist: inactive; RGS4 inh: inactive; RGS4 act: inactive; MrgX1 PAM: inactive

Results for COc1cccc(-c2nc(N3CCC(C)CC3)c3ccccc3n2)c1O ?
MrgX1 antag: inactive; MrgX1 agonist: inactive; RGS4 inh: inactive; RGS4 act: -7.1*; MrgX1 PAM: inactive; Cl transport mod: -0.29

How did Cc1ccc(NC(=O)c2cccc(S(=O)(=O)N(C)C3CCCCC3)c2)nc1 do in these assays?
MrgX1 antag: inactive; MrgX1 agonist: inactive; RGS4 inh: inactive; RGS4 act: inactive; MrgX1 PAM: inactive

How did COc1ccc2nc(NC(=O)C3CCCO3)sc2c1 (centres undefined) do in these assays?
MrgX1 antag: inactive; MrgX1 agonist: inactive; RGS4 inh: inactive; RGS4 act: inactive; MrgX1 PAM: inactive; Cl transport mod: 0.62

What do the screens show for `C/C(CCc1oc2ccccc2c1-c1ccc(C)o1)=N/O`?
MrgX1 antag: inactive; MrgX1 agonist: 28*; RGS4 inh: inactive; RGS4 act: inactive; MrgX1 PAM: inactive; Cl transport mod: 0.0039

How did Cc1ccccc1N=C1SC(CC(=O)Nc2ccc3ccccc3c2)C(=O)N1Cc1ccccn1 (centres undefined) do in these assays?
MrgX1 antag: -9.7*; MrgX1 agonist: inactive; RGS4 inh: inactive; RGS4 act: inactive; MrgX1 PAM: inactive; Cl transport mod: 0.43

What do the screens show for `COc1cc(C(=O)Nc2nnc(C(F)(F)F)s2)c([N+](=O)[O-])cc1OC`?
MrgX1 antag: -6.4*; MrgX1 agonist: inactive; RGS4 inh: inactive; RGS4 act: inactive; MrgX1 PAM: inactive; Cl transport mod: -0.25

How did Cc1ccc(C2C(C#N)=C(N)Oc3c2sc2ccccc32)o1 (centres undefined) do in these assays?
MrgX1 antag: inactive; MrgX1 agonist: inactive; RGS4 inh: inactive; RGS4 act: inactive; MrgX1 PAM: 9.2*; Cl transport mod: 0.08

Results for COc1ccccc1NC(=O)CCCC(=O)OCC(F)(F)C(F)F ?
MrgX1 antag: -6.2*; MrgX1 agonist: inactive; RGS4 inh: inactive; RGS4 act: inactive; MrgX1 PAM: inactive; Cl transport mod: 0.8

How did O=C(Cc1ccccn1)c1ccc(F)cc1 do in these assays?
MrgX1 antag: inactive; MrgX1 agonist: inactive; RGS4 inh: inactive; RGS4 act: inactive; MrgX1 PAM: inactive

How did CCC1(c2ccccc2)NC(=O)N(CC(=O)Nc2ccc(S(=O)(=O)Nc3ncccn3)cc2)C1=O (centres undefined) do in these assays?
MrgX1 antag: inactive; MrgX1 agonist: inactive; RGS4 inh: inactive; RGS4 act: inactive; MrgX1 PAM: inactive

What do the screens show for `CC1CCCCC1n1c(=S)[nH]c2ccccc2c1=O` (centres undefined)?
MrgX1 antag: inactive; MrgX1 agonist: inactive; RGS4 inh: inactive; RGS4 act: inactive; MrgX1 PAM: inactive; Cl transport mod: 187*

Results for O=C(O)CCCCCN1C(=O)/C(=C/c2ccncc2)SC1=S ?
MrgX1 antag: inactive; MrgX1 agonist: 32*; RGS4 inh: inactive; RGS4 act: inactive; MrgX1 PAM: inactive; Cl transport mod: 0.11

Results for COc1ccc(NS(=O)(=O)c2ccc(OCC(=O)N3CCOCC3)cc2)cc1Cl ?
MrgX1 antag: inactive; MrgX1 agonist: inactive; RGS4 inh: inactive; RGS4 act: inactive; MrgX1 PAM: inactive

What do the screens show for `CCCNC(=O)c1ccccc1SCc1c(C)noc1C`?
MrgX1 antag: inactive; MrgX1 agonist: inactive; RGS4 inh: inactive; RGS4 act: inactive; MrgX1 PAM: inactive

Results for O=C(NCc1cc([N+](=O)[O-])ccc1O)c1cc(-c2ccncc2)nc2ccccc12 ?
MrgX1 antag: inactive; MrgX1 agonist: inactive; RGS4 inh: inactive; RGS4 act: -9.1*; MrgX1 PAM: inactive

Results for COc1ccc2nc(NC(=O)CSCC(=O)Nc3cc(C)on3)sc2c1 ?
MrgX1 antag: inactive; MrgX1 agonist: inactive; RGS4 inh: inactive; RGS4 act: inactive; MrgX1 PAM: inactive

How did CCOc1ccc(CCNC(=O)c2cccs2)cc1OCC do in these assays?
MrgX1 antag: inactive; MrgX1 agonist: inactive; RGS4 inh: inactive; RGS4 act: inactive; MrgX1 PAM: inactive

Results for O=C1OCCN1C(=O)[C@H]1[C@H](c2ccc(F)cc2)C(c2ccc(F)cc2)=NN1c1ccc(Br)cc1 ?
MrgX1 antag: inactive; MrgX1 agonist: inactive; RGS4 inh: inactive; RGS4 act: -9.2*; MrgX1 PAM: inactive; Cl transport mod: -0.18

How did CCn1c(C)nc2cc(C(=O)NNC(=S)NC(=O)c3ccccc3)ccc21 do in these assays?
MrgX1 antag: inactive; MrgX1 agonist: inactive; RGS4 inh: inactive; RGS4 act: inactive; MrgX1 PAM: 7.4*; Cl transport mod: -0.56
